From ChEMBL document CHEMBL1140487, “Construction of polyamine-modified uridine and adenosine derivatives--evaluation of DNA binding capacity and cytotoxicity in vitro” (Bioorg Med Chem, 2007)

Legend:
[1] = Toxicity in human SKBR3 cells after 48 hrs by MTT assay; assay type: cell-based; details: sk-br-3, 48 h
In short: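 SK-BR-3 cells were grown in RPMI 1640 with 10% FCS, NEAA and penicillin/streptomycin, no insulin, at 37 °C, 5% CO2. Cells were seeded at 0.055×10^6/ml, and 24 h later compounds were added at 0.1–100 µM final (PBS for controls). MTT was added for 1 h, formazan dissolved in DMSO, A540 read; outer wells were excluded. Values are % of control ± SD.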

[2] = Toxicity in human L56BrC1 cells after 48 hrs by MTT assay; assay type: cell-based
In short: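 L56Br-C1 cells were grown in RPMI 1640 with 10% heat-inactivated FCS, NEAA, insulin and penicillin/streptomycin, at 37 °C, 5% CO2. After seeding at 0.055×10^6 cells/ml and 24 h growth, compounds were added at 0.1, 1, 10 or 100 µM final; controls received PBS. After 1 h MTT, formazan was dissolved in DMSO and A540 read. Results are % of control ± SD.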

[3] = system: HCC1937; test: Toxicity in human HCC1937 cells after 48 hrs by MTT assay; assay type: cell-based; details: hcc1937, 48 h
In short: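 HCC1937 cells were grown in MEM α with 10% heat-inactivated FCS, NEAA, gentamycin, EGF 20 ng/ml and insulin, at 37 °C, 5% CO2. Plateau-phase cells were seeded at 0.055×10^6/ml and compounds added after 24 h at 0.1–100 µM final. Controls got PBS. MTT was added for 1 h, formazan dissolved in DMSO, A540 read. Values are % of control ± SD.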

[4] = system: Clupea; test: Effect on thermal melting point of herring testes DNA at 10 uM
In short: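 Herring testes DNA at 100 µM with 10 µM polyamine in 10 mM NaCl. Absorbance read at 260 nm while heating at 0.4 °C/min from 25–98 °C. The system equilibrated 15 min before the first reading, then readings were taken each degree (2 s averaging). Tm was taken from the peak of the first-derivative curve. pH was checked before and after polyamine addition.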

[5] = system: Clupea; test: Effect on thermal melting point of herring testes DNA at 50 uM
[6] = system: Clupea; test: Effect on thermal melting point of herring testes DNA at 100 uM
[7] = system: Clupea; test: Effect on thermal melting point of herring testes DNA at 1 uM

## NCCCN(CCCN)CC(=O)NCC#Cc1cn([C@@H]2O[C@H](CO)[C@@H](O)[C@H]2O)c(=O)[nH]c1=O
[1]
  Activity: Non-toxic
[2]
  Activity: Non-toxic
[3]
  Activity: Non-toxic
[4]
  Tm: 66.5 °C
  ΔTm: 1.5 °C

## C#CCNC(=O)CN(CCCN)CCCN
[1]
  Activity: Non-toxic
[5]
  Tm: 52 °C
  ΔTm: -13 °C
[2]
  Activity: Non-toxic
[3]
  Activity: Non-toxic
[4]
  Tm: 58 °C
  ΔTm: -7 °C
[6]
  Tm: 51 °C
  ΔTm: -14 °C

## NCCCN(CCCN)CC(=O)NCC#Cc1nc(N)c2ncn([C@@H]3O[C@H](CO)[C@@H](O)[C@H]3O)c2n1
[1]
  Activity: Non-toxic
[2]
  Activity: Non-toxic
[3]
  Activity: Non-toxic
[4]
  Tm: 66 °C
  ΔTm: 1 °C

## NCCCNCCCN [NORSPERMIDINE]
[1]
  Activity: Non-toxic
[2]
  Activity: Non-toxic
[3]
  Activity: Non-toxic
[4]
  Tm: 77 °C
  ΔTm: 12 °C

## NCCCN(CCCN)CC(=O)O
[1]
  Activity: Non-toxic
[2]
  Activity: Non-toxic
[7]
  Tm: 62 °C
  ΔTm: -3 °C
[3]
  Activity: Non-toxic
[4]
  Tm: 61 °C
  ΔTm: -4 °C
[6]
  Tm: 50 °C
  ΔTm: -15 °C
